According to ChEMBL document CHEMBL1123965, “Substituted 1,3,4-thiadiazoles with anticonvulsant activity. 4. Amidines” (J Med Chem, 1988):

Species on record: Mus musculus
Assay: Lethal dose was determined
Type: toxicity, organism-based
Details: in vivo
Outline: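 Male BKW mice (LACA origin, 18–22 g) were dosed orally with compound dissolved or suspended in 2% Tween 80 in distilled water. Before anticonvulsant testing, animals were observed visually for sedation, ataxia, loss of righting reflex and death. The value is reported in the rotorod column, which was read 1 h after oral dosing.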

Compound	LD30 [mg/kg]
c1ccc(-c2ccccc2-c2nnc(C3=NCCN3)s2)cc1	200

System: Mus musculus
Assay: Anticonvulsant activity in mouse maximal metrazole seizure test 1 hr following p.o. administration.
Type: functional
Details: po
Outline: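 Male BKW mice (LACA origin), 18–22 g, dosed orally with compound in 2% Tween 80/distilled water (solution or suspension). Leptazol 120 mg/kg ip given 1 h after oral dose to provoke maximal seizures. ED50 with limits obtained by Bliss probit analysis.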

Compound	ED50 [mg/kg]
Cc1ccccc1-c1nnc(C2=NCCN2)s1	> 200
CCCC/N=C(\Nc1nnc(-c2ccccc2-c2ccccc2)s1)C(C)C	> 100
CCCC/N=C(/Cc1ccccc1)Nc1nnc(-c2ccccc2C(F)(F)F)s1	> 100
c1ccc(-c2ccccc2-c2nnc(C3=NCCN3)s2)cc1	77
C/C(=N/Cc1ccccc1)Nc1nnc(-c2ccccc2C)s1	102
CCN(CC)/C(C)=N/c1nnc(-c2ccccc2C)s1	84
C/C(=N\c1nnc(-c2ccccc2C)s1)N1CCOCC1	148
CC(=N)Nc1nnc(Cc2ccccc2)s1	50
CCCC/N=C(\N)c1nnc(-c2ccccc2C)s1	~142
Cc1ccccc1-c1nnc(/N=C/Nc2nnc(-c3ccccc3C)s2)s1	> 200
CCCC/N=C(/C)Nc1nnc(-c2ccccc2-c2ccccc2)s1	90
CCCC(=N)Nc1nnc(-c2ccccc2C(F)(F)F)s1	60
CCCC/N=C(/C)Nc1nnc(-c2ccccc2C(F)(F)F)s1	21
CC(=N)Nc1nnc(-c2ccccc2C)s1	78
CCCC/N=C(/C)Nc1nnc(-c2ccccc2C)s1	46
CC(=N)Nc1nnc(-c2ccccc2C(F)(F)F)s1	19
N=C(Cc1ccccc1)Nc1nnc(Cc2ccccc2)s1	45

System: not listed separately
Assay: The dose at which 50% of the mouse fell off the rotarod
Type: ADME, organism-based
Details: in vivo
Outline: (§1)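 Male BKW mice (18–22 g), trained beforehand to stay on a 3-cm-diameter rod turning at 16 rpm; dosed po in 2% Tween 80/water and tested 1 h later. TD50 (dose at which half fall off) by probit analysis. Sedation, ataxia, loss of righting reflex and death noted by visual observation after oral dosing.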

Compound	TD50 [mg/kg]
C/C(=N/Cc1ccccc1)Nc1nnc(-c2ccccc2C)s1	> 200
CCN(CC)/C(C)=N/c1nnc(-c2ccccc2C)s1	> 200
CC(=N)Nc1nnc(Cc2ccccc2)s1	200
CC(=N)Nc1nnc(-c2ccccc2-c2ccccc2)s1	> 100
CCCC/N=C(/C)Nc1nnc(-c2ccccc2-c2ccccc2)s1	> 200
CCCC(=N)Nc1nnc(-c2ccccc2C(F)(F)F)s1	150
CCCC/N=C(/C)Nc1nnc(-c2ccccc2C(F)(F)F)s1	~70
CCCC/N=C(/C)Nc1nnc(-c2ccccc2C)s1	> 100
CC(=N)Nc1nnc(-c2ccccc2C(F)(F)F)s1	~80
N=C(Cc1ccccc1)Nc1nnc(Cc2ccccc2)s1	> 500

System: Mus musculus
Assay: Anticonvulsant activity in mice (1h after dosing, po) was determined by maximal electroshock test
Type: functional
Details: not given
Outline: (§2)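 Male BKW mice (LACA origin), 18–22 g; compound dissolved or suspended in 2% Tween 80 in distilled water, given po, tested 1 h later. Corneal electrodes delivered 4-ms pulses, 50 Hz, 80 V for 0.3 s. End point was block of hind limb tonic seizure; ED50 with limits from probit analysis (Bliss computerized method).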

Compound	ED50 [mg/kg]
CC(=N)Nc1nnc(-c2ccccc2C)s1	200

System: Mus musculus
Assay: The dose at which 50% of the mouse fell off the rotarod; Sedative at 142 mg/kg
Type: ADME, organism-based
Parameters: dose 142 mg/kg
Details: in vivo
Outline: as §1

Compound	TD50
C/C(=N\c1nnc(-c2ccccc2C)s1)N1CCOCC1	Sedative at 142 mg/kg

System: Mus musculus
Assay: The dose at which 50% of the mouse fell off the rotarod; Toxic at 200 mg/kg
Type: toxicity, organism-based
Parameters: dose 200 mg/kg
Details: in vivo
Outline: as §1

Compound	TD50
CCCC/N=C(\N)c1nnc(-c2ccccc2C)s1	Toxic at 200 mg/kg

System: Mus musculus
Assay: The dose at which 50% of the mouse fell off the rotarod; Sedative at 100 mg/kg
Type: ADME, organism-based
Parameters: dose 100 mg/kg
Details: in vivo
Outline: as §1

Compound	TD50
CC(=N)Nc1nnc(-c2ccccc2C)s1	Sedative at 100 mg/kg

System: Mus musculus
Assay: Anticonvulsant activity in mouse maximal electroshock test 1 hr following p.o. administration.
Type: functional
Details: po
Outline: as §2

Compound	ED50 [mg/kg]
Cc1ccccc1-c1nnc(C2=NCCN2)s1	> 100
CCCC/N=C(\Nc1nnc(-c2ccccc2-c2ccccc2)s1)C(C)C	> 200
CCCC/N=C(/Cc1ccccc1)Nc1nnc(-c2ccccc2C(F)(F)F)s1	> 200
c1ccc(-c2ccccc2-c2nnc(C3=NCCN3)s2)cc1	103
C/C(=N/Cc1ccccc1)Nc1nnc(-c2ccccc2C)s1	86
CCN(CC)/C(C)=N/c1nnc(-c2ccccc2C)s1	81
C/C(=N\c1nnc(-c2ccccc2C)s1)N1CCOCC1	108
CC(=N)Nc1nnc(Cc2ccccc2)s1	31
CCCC/N=C(\N)c1nnc(-c2ccccc2C)s1	> 200
Cc1ccccc1-c1nnc(/N=C/Nc2nnc(-c3ccccc3C)s2)s1	> 200
CCCC/N=C(/C)Nc1nnc(-c2ccccc2-c2ccccc2)s1	121
CCCC(=N)Nc1nnc(-c2ccccc2C(F)(F)F)s1	63
CCCC/N=C(/C)Nc1nnc(-c2ccccc2C(F)(F)F)s1	33
CCCC/N=C(/C)Nc1nnc(-c2ccccc2C)s1	48
CC(=N)Nc1nnc(-c2ccccc2C(F)(F)F)s1	18
N=C(Cc1ccccc1)Nc1nnc(Cc2ccccc2)s1	86
